Bioassay records deposited in PubChem BioAssay by Broad Institute.
GSK3beta inhib: human GSK3beta kinase inhibition. P49841. GST-GSK3beta kinase, ADP-Glo luminescence, 60 min; active compounds read low. activity score (negative = inhibition), % at 10 µM. hit rate 0.038% among 300,000. AID 2097;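 active = more than half of replicate wells score below -50%, meaning over 50% inhibition versus plate controls; inconclusive = some replicates but at most half score below -50%; inactive = no replicate scores below -50%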;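 also: 0% = median DMSO wells and -100% = median GW8510 positive control wells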
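Test system: GST-tagged human GSK3beta kinase, cell-free; evaluation: activity score scaled between in-plate DMSO and GW8510 controls; measured by: ADP-Glo luminescence; incubation: 60 min reaction, RT; benchmarks: DMSO and 20 µM GW8510; reagent: peptide substrate plus 25 µM ATP (final); medium: Tris/MgCl2 kinase buffer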
STK33 kinase inh: inhibitors of human STK33 kinase; Q9BYT3; purified STK33, MBP phosphorylation, ADP-Glo luminescence; inhibition, % at 10 µM; hit rate 0.073% among 320,000; AID 2661;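 active = inhibition at or above 25%, using the most active replicate where run in duplicate; inactive = inhibition below 25%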
Target sequence (Q9BYT3 whole entry, looked up): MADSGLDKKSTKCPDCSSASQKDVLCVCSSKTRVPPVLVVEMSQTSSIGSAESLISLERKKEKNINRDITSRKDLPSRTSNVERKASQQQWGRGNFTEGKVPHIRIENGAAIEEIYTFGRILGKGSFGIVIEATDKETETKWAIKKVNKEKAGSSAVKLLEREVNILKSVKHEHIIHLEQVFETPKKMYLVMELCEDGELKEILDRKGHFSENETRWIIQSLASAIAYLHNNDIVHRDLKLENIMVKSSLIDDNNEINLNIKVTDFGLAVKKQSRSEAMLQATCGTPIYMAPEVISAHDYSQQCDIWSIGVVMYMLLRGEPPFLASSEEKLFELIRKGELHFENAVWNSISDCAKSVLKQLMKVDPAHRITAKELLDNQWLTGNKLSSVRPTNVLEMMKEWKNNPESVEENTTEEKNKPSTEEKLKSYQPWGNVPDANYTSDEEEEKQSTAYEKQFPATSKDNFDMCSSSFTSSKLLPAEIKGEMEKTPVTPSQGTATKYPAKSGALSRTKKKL
Dyrk1A ADPGlo: Dyrk1A (rat) kinase inhibition | Q63470 | ADP-Glo luminescence, NFATc1 peptide | inhibition, % at 12.5 µM | hit rate 0.43% among 310,000 | AID 504441; in the data active = inhibition above about 50%;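 also: plate controls were vehicle with enzyme for no effect and no enzyme for full effect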
AI-2 QS mod: modulators of Vibrio harveyi AI-2 quorum sensing system | Vibrio harveyi JMH597 AI-2 luminescence/OD600 ratio, 9 h; active compounds read low; strain lacks LuxN and CqsS sensors; 0 = neutral-control median | activity change, % at 7.5 µM | hit rate 0.4% among 300,000 | AID 2094; in the data active = activity change below about -75%, passing the limit was not always enough; inconclusive = no clear call, values can overlap the other calls;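 also: luminescence divided by OD600 gain over 9 h not by final OD600 alone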
Rce1 inh: blocks yeast Ras-converting enzyme. hit rate 0.27% among 290,000. AID 2563. yeast membranes, quenched prenylated peptide cleavage fluorescence. calls only;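 active = fall in fluorescence gain of 50% or more versus controls, with final raw signal at or below 3038400; inconclusive = same 50% fall but final raw signal above 3038400; inactive = fall in fluorescence gain under 50%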;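 also: plate controls were neutral control wells for no effect and wells lacking membranes for full effect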
GSK3A inh: blocks human GSK-3 alpha kinase | ADP-Glo luminescence, 60 min | inhibition, % at 10 µM | hit rate 0.1% among 320,000 | AID 2650;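 active = more than half of replicates show inhibition above 20%; inconclusive = some but at most half of replicates above 20% inhibition; inactive = no replicate shows inhibition above 20%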;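 also: GST-tagged GSK-3 alpha with peptide substrate and 25 µM ATP; 0% = DMSO neutral wells and 100% = GW8510 positive control wells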
Dyrk1A artifact: interferes with ADP-Glo luciferase readout without Dyrk1A; shares compounds with Dyrk1A ADPGlo; 1,300 tested, under 10 active; AC50, µM (top dose mostly 12 µM), for inactives: at the highest dose activity change, negative = inhibition; AID 588348; ADP-Glo luciferase artifact assay, no Dyrk1A, luminescence;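 active = fitted half-maximal dose AC50 no more than ten times the top valid tested dose, with luminescence dropping as dose rises; inconclusive = poor fit, or flat fit with 30 to 70% inhibition; inactive = the rest, signal increases included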
Starred values were filed as active, the others as inactive; i = inactive; ? = inconclusive; nt = not tested or not shown. Hits are enriched below; roughly 0.99% of the tested compounds scored in any of these assays.

SMILES	GSK3beta inhib	STK33 kinase inh	Dyrk1A ADPGlo	AI-2 QS mod	Rce1 inh	GSK3A inh	Dyrk1A artifact
CN1CCN(C2=C(NS(=O)(=O)c3ccccc3)C(=O)c3ccccc3C2=O)CC1	0.3	1.5	-4.1	5.3	i	-0.8	nt
O=c1oc2c(-c3cccc(F)c3)cc(O)cc2s1	-2.0	2.2	65.3*	1.1	i	1.9	9.8%
O=C(O)c1[nH]c2ccc(Cl)cc2c1CCN1C(=O)c2ccccc2C1=O	2.4	-1.0	66.3*	-0.8	i	0.5	12.4%
Cc1c(S(=O)(=O)N2CCN(c3ccc(F)cc3)CC2)c(=O)n(C)c(=O)n1C	-0.7	-0.6	10.9	19.7	i	-1.1	nt
CCOC(=O)c1ccc(NC(=O)Cn2nnc3ccccc32)cc1	2.1	-0.7	-9.3	?	i	0.2	nt
O=C(O)c1cccc2c1/C(=N/O)c1ccccc1-2	0.5	4.5	81.3*	49.2	i	2.3	8.6%
Cc1ccccc1Nc1cc(C)c2c(O)cccc2n1	-0.1	2.4	60.4*	35.3	i	6.5	10.0%
COc1cc(/C=C2\SC(=O)NC2=O)ccc1Oc1ccc([N+](=O)[O-])cc1[N+](=O)[O-]	-4.3	-1.8	77.2*	41.0	i	1.6	9.9%
CN(C(=O)COC(=O)c1ccccc1SCC(=O)N1CCCC1)C1(C#N)CCCCC1	nt	-1.0	0.8	nt	nt	-0.5	nt
O=C(Cc1c(F)cccc1Cl)Nc1nc2ccccc2s1	0.0	4.7	51.4*	-13.5	i	0.2	5.8%
C=CCN1C(=O)c2ccc(C(=O)N(CCC)CC(=O)Nc3ccccc3C)cc2C1=O	-0.3	-2.3	-3.7	43.7	i	0.4	nt
Oc1ccc(Nc2nc(-c3ccccc3)nc3ccccc23)cc1	-0.2	2.3	85.5*	-2.3	i	-1.0	7.6%
CC(C)(C)[C@H]1C=C(C(=O)N2CCN(Cc3ccccc3)CC2)O[C@@H](OCCCCO)C1	-6.0	0.6	52.6*	21.9	i	-1.3	11.2%
O=C1C(Cl)=C(N2CCC(C(=O)O)CC2)C(=O)c2ccccc21	-2.0	0.3	61.0*	21.3	i	10.2	11.0%
CNc1nc2c(N)ncnc2n1[C@H]1O[C@@H](CO)[C@H](O)[C@@H]1O	-5.9	3.0	90.9*	17.4	i	1.1	8.5%
N#C/C(=N\Nc1cccc([N+](=O)[O-])c1)C(=O)c1ccc(Br)cc1	1.5	-0.2	78.4*	46.6	i	8.0	7.5%
Cc1ccc(S(=O)(=O)N2CCN(C(=O)COC(=O)c3ccc(Cl)nc3)CC2)c(C)c1	nt	0.2	nt	nt	nt	-0.9	nt
CN1/C(=N\O)c2cccc3cccc1c23	-2.1	11.9	66.3*	22.9	i	nt	9.6%
CC(=O)Nc1c(-c2cc(=O)oc3cc(C)ccc23)oc2ccccc12	-1.1	nt	-1.0	32.5	i	nt	nt
COc1cc(O)c2c(=O)c3c(O)ccc(O)c3oc2c1	nt	nt	68.2*	nt	nt	nt	11.3%
O=C(NCc1cccnc1)C1CCN(S(=O)(=O)c2cccc(C(F)(F)F)c2)CC1	nt	-0.6	10.7	nt	nt	0.0	nt
C[C@H]1c2cccc(O)c2C(O)=C2C(=O)C3(O)C(O)=C(C(N)=O)C(=O)[C@@H](N(C)C)[C@@H]3[C@@H](O)[C@@H]21 (stereo partly drawn)	nt	1.1	4.8	nt	nt	-1.2	nt
O=C(OCC(=O)N1CCc2ccccc21)c1ccc([N+](=O)[O-])o1	nt	-1.0	-2.4	nt	nt	2.5	nt
Cc1noc(C)c1CSCC(=O)NCCN1C(=O)S/C(=C\c2ccccc2F)C1=O	-0.7	-1.5	-3.4	30.0	i	-1.8	nt
O=C(O)c1cccc2c1C(=O)c1ccc(-c3ccc(F)cc3F)cc1S2(=O)=O	nt	-1.8	3.2	nt	nt	-0.1	nt
SMILES	GSK3beta inhib	STK33 kinase inh	Dyrk1A ADPGlo	AI-2 QS mod	Rce1 inh	GSK3A inh	Dyrk1A artifact
O=C1NC(=S)SC1=Cc1cc(Br)ccc1O	nt	nt	83.7*	nt	nt	nt	13.1%
O=C(c1cccc2c1-c1ccccc1/C2=N/O)N1CCCCC1	-3.3	7.0	60.1*	19.2	i	4.1	10.1%
NC(=O)C1CCN(C2=C(Cl)C(=O)c3ccccc3C2=O)CC1	0.6	0.6	-0.3	7.5	i	-0.1	nt
Cc1ccc(S(=O)(=O)N2CCC(C(=O)Nc3cccnc3)CC2)cc1	nt	1.0	2.5	nt	nt	-0.2	nt
O=C(O)c1[nH]c2ccc(Br)cc2c1CCN1C(=O)c2cccc([N+](=O)[O-])c2C1=O	1.1	2.5	51.4*	11.9	i	-0.7	11.9%
CCOc1ncccc1C(=O)OCC(=O)NC1CCCCC1	nt	-0.7	-4.1	nt	nt	-4.7	nt
O=C(Nc1ncc2c(n1)-c1ccccc1CC2)c1ccc(Cl)cc1	-0.3	-0.6	58.8*	11.4	i	-1.8	8.0%
